In paper PMC3525873 (British Journal of Pharmacology, 2012):

Columns and labels:
[1] = test system: NFAT; assay: GFP-NFAT translocation in RBL-2H3 cells; type: cell-based; conditions: 10 μM, thapsigargin 1 μM then 2 mM Ca2+ re-addition
Summary of the method: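 RBL-2H3 cells electroporated with GFP-NFAT (20 μg DNA, 300 V, 275 μF) 12–18 h beforehand, on coverslips. In nominally Ca2+-free buffer, stores depleted with 1 μM thapsigargin for 5 min, then 2 mM CaCl2 added. Test compound at 10 μM in all buffers. Basal taken before depletion. Cells fixed in paraformaldehyde with DAPI-stained nuclei. Nuclear/cytosolic GFP intensity ratio measured; ≥18 cells per condition.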

[2] = target: T1, TRPC6 (Mus musculus, UniProt Q61143); assay: Fura-2 Ca2+ entry in HEK293 cells overexpressing GFP-TRPC6; type: cell-based, murine
T1 sequence (Q61143 1-930): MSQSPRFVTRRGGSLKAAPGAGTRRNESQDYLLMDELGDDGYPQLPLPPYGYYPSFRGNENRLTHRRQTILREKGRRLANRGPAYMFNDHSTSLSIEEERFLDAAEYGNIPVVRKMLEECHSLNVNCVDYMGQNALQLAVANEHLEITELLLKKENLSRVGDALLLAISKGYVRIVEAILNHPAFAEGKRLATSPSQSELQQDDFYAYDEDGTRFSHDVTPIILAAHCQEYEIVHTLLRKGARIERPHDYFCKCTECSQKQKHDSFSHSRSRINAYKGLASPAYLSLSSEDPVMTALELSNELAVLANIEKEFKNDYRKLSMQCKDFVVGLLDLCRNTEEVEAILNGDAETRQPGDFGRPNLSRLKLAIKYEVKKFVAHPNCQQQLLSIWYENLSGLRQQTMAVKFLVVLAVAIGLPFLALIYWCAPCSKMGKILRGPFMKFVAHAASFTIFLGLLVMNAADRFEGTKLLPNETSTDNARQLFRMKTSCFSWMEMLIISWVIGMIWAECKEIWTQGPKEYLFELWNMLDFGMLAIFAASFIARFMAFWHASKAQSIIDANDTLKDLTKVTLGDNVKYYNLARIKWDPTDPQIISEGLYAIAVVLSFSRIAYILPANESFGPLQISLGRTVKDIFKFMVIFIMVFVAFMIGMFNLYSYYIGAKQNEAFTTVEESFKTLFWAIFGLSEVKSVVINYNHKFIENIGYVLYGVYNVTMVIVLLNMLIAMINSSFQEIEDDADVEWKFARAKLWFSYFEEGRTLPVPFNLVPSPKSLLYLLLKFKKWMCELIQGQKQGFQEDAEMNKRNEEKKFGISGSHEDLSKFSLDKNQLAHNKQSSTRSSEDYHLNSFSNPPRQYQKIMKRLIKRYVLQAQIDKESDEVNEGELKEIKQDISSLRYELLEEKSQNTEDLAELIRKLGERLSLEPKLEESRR

[3] = test system: RBL-2H3 cells; assay: Degranulation assay; type: cell-based; conditions: ionomycin 0.4 μM
Summary of the method: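 RBL-2H3 cells grown to confluency, washed in RBL-2H3 buffer with 2 mM CaCl2, all incubations at 37°C. Test compound (3 or 10 μM) for 15 min, then ionomycin 0.4 μM final for 30 min. Stopped with 0.4 M glycine (pH 10.7), A405 read. Untreated and 2% triton-lysed cells served as basal/maximal references. n = 3 passages.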

[4] = target: CRAC currents in native RBL-2H3 cells (Rattus norvegicus, UniProt Q5M848); assay: Patch-clamp of CRAC currents in native RBL-2H3 cells; type: cell-based
Summary of the method: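 Whole-cell recording of native RBL-2H3 cells at room temperature. Stores depleted passively by 20 mM EGTA in the Cs-methanesulphonate pipette solution (pH 7.2). Bath contained 20 mM CaCl2 (pH 7.4). Ramps from −90 to +90 mV over 1 s, holding +30 mV. Test compound at 3 μM, pre-incubated or applied acutely. Net current (minus basal) read at −85 mV 300 s after break-in; n ≥ 6 cells.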

[5] = target: T2, TRPC3 (Homo sapiens, UniProt Q13507); type: cell-based; conditions: TRPC3 ROCE vs RBL-2H3 SOCE
T2 sequence (Q13507 74-921 limits assumed): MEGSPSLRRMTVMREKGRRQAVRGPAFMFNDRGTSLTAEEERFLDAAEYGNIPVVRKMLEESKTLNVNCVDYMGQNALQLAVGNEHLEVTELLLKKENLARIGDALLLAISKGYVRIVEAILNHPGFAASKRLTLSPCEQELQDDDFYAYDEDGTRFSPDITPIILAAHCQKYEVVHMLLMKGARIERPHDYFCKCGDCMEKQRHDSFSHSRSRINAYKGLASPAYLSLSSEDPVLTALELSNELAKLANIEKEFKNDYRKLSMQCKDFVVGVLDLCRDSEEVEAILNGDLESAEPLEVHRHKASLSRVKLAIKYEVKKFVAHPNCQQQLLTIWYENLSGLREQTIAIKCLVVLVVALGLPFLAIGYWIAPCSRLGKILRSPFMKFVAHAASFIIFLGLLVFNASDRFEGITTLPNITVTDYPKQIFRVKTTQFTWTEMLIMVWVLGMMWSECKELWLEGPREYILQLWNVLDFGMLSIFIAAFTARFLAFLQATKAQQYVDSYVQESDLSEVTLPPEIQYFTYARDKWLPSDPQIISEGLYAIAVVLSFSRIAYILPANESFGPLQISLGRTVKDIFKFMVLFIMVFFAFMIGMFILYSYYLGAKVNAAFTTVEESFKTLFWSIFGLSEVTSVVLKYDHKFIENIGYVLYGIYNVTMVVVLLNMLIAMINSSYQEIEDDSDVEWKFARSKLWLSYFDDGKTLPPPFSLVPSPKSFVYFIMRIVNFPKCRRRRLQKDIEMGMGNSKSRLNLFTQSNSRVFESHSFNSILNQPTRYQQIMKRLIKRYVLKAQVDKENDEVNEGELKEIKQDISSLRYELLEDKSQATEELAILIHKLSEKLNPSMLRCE

Sequence of CRAC currents in native RBL-2H3 cells (Q5M848 whole entry): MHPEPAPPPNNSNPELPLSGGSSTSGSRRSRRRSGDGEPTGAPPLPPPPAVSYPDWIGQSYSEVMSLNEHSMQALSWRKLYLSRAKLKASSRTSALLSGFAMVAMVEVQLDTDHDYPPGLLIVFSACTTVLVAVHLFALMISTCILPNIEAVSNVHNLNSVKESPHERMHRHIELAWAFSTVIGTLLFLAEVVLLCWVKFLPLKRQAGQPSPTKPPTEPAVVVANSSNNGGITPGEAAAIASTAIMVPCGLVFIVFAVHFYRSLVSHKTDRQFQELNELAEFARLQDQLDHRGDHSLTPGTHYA

IC50 [2] [µM]	Effect on CRAC Ca2+ entry-mediating conductance ([4]; 3 μM pre-incubation)	Selectivity for TRPC3-ROCE as compared with the SOCE model, orders of magnitude [5] [OM]	Selectivity for TRPC3-ROCE as compared with the SOCE model ([5]; ratio of IC50 values) [fold]	inhibition at 3 µM ([4]; RBL-2H3, read-out: Inhibition of CRAC currents) [%]	Compound	Effect on NFAT translocation [1]	Effect on ionomycin-initiated degranulation ([3]; 3 μM)	Effect on ionomycin-initiated degranulation ([3]; 10 μM)
> 10	completely inhibiting CRAC currents	–	–	–	O=C(Nc1ccc(-n2nc(C(F)(F)F)cc2C(F)(F)F)cc1)c1ccncc1F [Pyr6, N-(4-(3,5-bis(trifluoromethyl)-1H-pyrazole-1-yl)phenyl)-3-fluoroisonicotinamide]	clearly inhibited NFAT translocation	substantially reduced degranulation	suppressed responses down to basal levels
> 10	–	1.25	18	~50	Cc1ccc(S(=O)(=O)Nc2ccc(-n3nc(C(F)(F)F)cc3C(F)(F)F)cc2)cc1 [Pyr10, N-(4-(3,5-bis(trifluoromethyl)-1H-pyrazole-1-yl)phenyl)-4-methylbenzenesulfonamide]	failed to suppress NFAT activation significantly	–	–
